Series [1] has as its system Lipid bilayer. Put plainly: Binding affinity to DOPC-cholesterol liposome at 10 to 1000 uM after 45 mins by ellipsometry. The method, boiled down:
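Ellipsometry on DOPC-cholesterol bilayers deposited from DDM micelles onto silica. Peptide was added cumulatively in 10 mM Tris, pH 7.4, with 5 mM glucose at 37°C; […] adds 150 mM NaCl. Each step was followed 45 min to saturation. Adsorbed amount was calculated from refractive index and thickness, with dn/dc 0.154 cm3/g. Duplicates.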

Series [2] concerns Lipid bilayer. Put plainly: Induction of DOPC-cholesterol liposome leakage in cell-free system at 0.1 to 1 uM after 45 mins. Type of series: functional. In short, it runs like this:
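Carboxyfluorescein-loaded (100 mM, self-quenching) DOPC-cholesterol 3:2 unilamellar liposomes, about 110 nm, at 10 µM lipid in Tris buffer at 37°C with stirring. Peptide was added at a single concentration per experiment, between 0.01 and 1 µM. After a 10 min baseline, fluorescence increase was followed for 45 min and the limiting leakage level taken.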

Series [3] is described as follows: Stability of the compound at 136 uM after 4 hrs in presence of human neutrophil elastase. It counts as ADME. The method, boiled down: (§1)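 Peptide at 136 µM was incubated with protease (peptide:enzyme 300:1) for 4 h at 37°C in 10 mM Tris, pH 7.4. The reaction was stopped by boiling in Laemmli buffer, then run on Tris-Tricine 16.5% SDS-PAGE and Coomassie stained. Band densitometry gave the undegraded fraction, normalized to peptide incubated without enzyme. Two separate experiments.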

Series [4] can be described thus: Stability of the compound at 136 uM after 4 hrs in presence of Pseudomonas aeruginosa elastase. It counts as ADME. In short, it runs like this:
as §1

Series [5] can be described thus: Stability of the compound at 136 uM after 4 hrs in presence of aureolysin. It counts as ADME. The method, boiled down: as §1
The nature of series [6]: Stability of the compound at 136 uM after 4 hrs in presence of […] V8 protease. It counts as ADME. In short, it runs like this: as §1
The subject of series [7] is Staphylococcus aureus. Put plainly: Antimicrobial activity against Staphylococcus aureus FDA 486 after 21 hrs by broth microdilution method. Type of series: functional. To be noted: FDA 486, 21 h. The method, boiled down: (§2)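 Microtiter broth dilution at 37°C for 21 h in DEAE-refined LB medium prepared in 10 mM Tris, pH 7.4. Bacteria were grown overnight in 3% trypticase soy broth, rinsed in Tris and used at about 10^6 CFU/ml. Final peptide was 0.6–80 µM in twofold steps. Growth was read visually as pellet and at OD540. MIC is >95% inhibition with no visible pellet. Two separate experiments.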
On the technique in general: Broth dilution looks for growth in wells or tubes with falling amounts of substance.

Series [8] concerns Staphylococcus aureus. Put plainly: Antimicrobial activity against Staphylococcus aureus 2844 after 21 hrs by broth microdilution method. It counts as functional. To be noted: Staphylococcus aureus, 2844, 21 h. The method, boiled down: as §2
In series [9] the test system is Staphylococcus aureus. The experiment in a line: Antimicrobial activity against Staphylococcus aureus 29213 after 21 hrs by broth microdilution method. It counts as functional. Particulars: Staphylococcus aureus, 29213, 21 h. The method, boiled down: as §2
The subject of series [10] is Pseudomonas aeruginosa. The experiment in a line: Antimicrobial activity against Pseudomonas aeruginosa ATCC 27853 after 21 hrs by broth microdilution method. Type of series: functional. Particulars: ATCC 27853, 21 h. The method, boiled down: as §2
Series [11] deals with Pseudomonas aeruginosa. The experiment in a line: Antimicrobial activity against Pseudomonas aeruginosa 15159 after 21 hrs by broth microdilution method. To be noted: Pseudomonas aeruginosa, 15159, 21 h. Type of series: functional. In short, it runs like this: as §2

≈ marks a conversion by molar mass, not a printed value. Calls of active or inactive are those of the source. No cut-off for these calls is given here. Where a SMILES comes first, the peptide text is derived from it.

The term MIC denotes the lowest concentration found to suppress growth.

For `CC[C@H](C)[C@H](NC(=O)[C@H](CCCNC(=N)N)NC(=O)[C@H](CCC(N)=O)NC(=O)[C@@H](NC(=O)[C@H](NC(=O)[C@H](CCCNC(=N)N)NC(=O)[C@H](CCCCN)NC(=O)[C@@H](Cc1ccccc1)NC(=O)[C@@H](N)CCC(=O)O)[C@@H](C)CC)C(C)C)C(=O)N[C@@H](CCCCN)C(=O)N[C@@H](CC(=O)O)C(=O)N[C@H](Cc1ccccc1)C(=O)N[C@@H](CC(C)C)C(=O)N[C@@H](CCCNC(=N)N)C(=O)N[C@@H](CC(N)=O)C(=O)N[C@@H](CC(C)C)C(=O)N[C@H](C(=O)O)C(C)C`, the result with Lipid bilayer [1] and with Lipid bilayer [2] was Active.

`CC[C@@H](C)[C@@H](NC(=O)[C@H](CCCNC(=N)N)NC(=O)[C@H](CCC(N)=O)NC(=O)[C@@H](NC(=O)[C@H](NC(=O)[C@H](CCCNC(=N)N)NC(=O)[C@H](CCCCN)NC(=O)[C@@H](Cc1ccccc1)NC(=O)[C@@H](N)CCC(=O)O)[C@H](C)CC)C(C)C)C(=O)N[C@@H](CCCCN)C(=O)N[C@@H](CC(=O)O)C(=O)N[C@H](Cc1ccccc1)C(=O)N[C@@H](CC(C)C)C(=O)N[C@@H](CCCNC(=N)N)C(=O)N[C@@H](CC(N)=O)C(=O)N[C@@H](CC(C)C)C(=O)N[C@H](C(=O)O)C(C)C` [listing 1 of 2 here]: the Stability result in [3], in [4], in series [5] and in series [6] was “Stable” in each case.

Consider `CC[C@H](C)[C@H](NC(=O)[C@H](CCCCN)NC(=O)[C@H](CCC(=O)O)NC(=O)[C@H](CCCCN)NC(=O)[C@H](CO)NC(=O)[C@H](CCCCN)NC(=O)[C@H](CCCNC(=N)N)NC(=O)[C@H](Cc1ccccc1)NC(=O)[C@H](Cc1ccccc1)NC(=O)[C@H](CC(=O)O)NC(=O)CNC(=O)[C@H](CC(C)C)NC(=O)[C@@H](N)CC(C)C)C(=O)NCC(=O)N[C@@H](CCCCN)C(=O)N[C@@H](CCC(=O)O)C(=O)N[C@@H](Cc1ccccc1)C(=O)N[C@@H](CCCCN)C(=O)N[C@@H](CCCNC(=N)N)C(=O)N[C@H](C(=O)N[C@H](C(=O)N[C@@H](CCC(N)=O)C(=O)N[C@@H](CCCNC(=N)N)C(=O)N[C@H](C(=O)N[C@@H](CCCCN)C(=O)N[C@@H](CC(=O)O)C(=O)N[C@@H](Cc1ccccc1)C(=O)N[C@@H](CC(C)C)C(=O)N[C@@H](CCCNC(=N)N)C(=O)N[C@@H](CC(N)=O)C(=O)N[C@@H](CC(C)C)C(=O)N[C@H](C(=O)N1CCC[C@H]1C(=O)N[C@@H](CCCNC(=N)N)C(=O)N[C@H](C(=O)N[C@@H](CCC(=O)O)C(=O)N[C@@H](CO)C(=O)O)[C@@H](C)O)C(C)C)[C@@H](C)CC)C(C)C)[C@@H](C)CC` [CATHELICIDIN], for which the MIC in the series with Staphylococcus aureus [7] was determined as 2.5 µM (≈ 11.2 µg/mL); in the series with Staphylococcus aureus [8], 5 µM (≈ 22.5 µg/mL); in the series with Staphylococcus aureus [9], 5 µM (≈ 22.5 µg/mL); in the series with Pseudomonas aeruginosa [10], 2.5 µM (≈ 11.2 µg/mL); in the series with Pseudomonas aeruginosa [11], 2.5 µM (≈ 11.2 µg/mL). Also, the Stability entry in series [3], in series [4], in series [5] and in series [6] was “Unstable” each time.

For `CC(=O)N[C@@H](CCC(=O)O)C(=O)N[C@@H](Cc1c[nH]c2ccccc12)C(=O)N[C@@H](CCCCN)C(=O)N[C@@H](CCCNC(=N)N)C(=O)N[C@@H](Cc1c[nH]c2ccccc12)C(=O)N[C@H](C(=O)N[C@@H](CCC(N)=O)C(=O)N[C@@H](CCCNC(=N)N)C(=O)N[C@@H](Cc1c[nH]c2ccccc12)C(=O)N[C@@H](CCCCN)C(=O)N[C@@H](CC(=O)O)C(=O)N[C@@H](Cc1c[nH]c2ccccc12)C(=O)N[C@@H](CC(C)C)C(=O)N[C@@H](CCCNC(=N)N)C(=O)N[C@@H](CC(N)=O)C(=O)N[C@@H](CC(C)C)C(=O)N[C@H](C(N)=O)C(C)C)C(C)C` (Ac-EWKRWVQRWKDWLRNLV-NH2), the MIC amounted to 5 µM (≈ 12.2 µg/mL) in the series on Staphylococcus aureus [7]; 5 µM (≈ 12.2 µg/mL) in the series with Staphylococcus aureus [8]; 10 µM (≈ 24.4 µg/mL) in the series on Staphylococcus aureus [9]; 10 µM (≈ 24.4 µg/mL) against Pseudomonas aeruginosa [10]; 10 µM (≈ 24.4 µg/mL) against Pseudomonas aeruginosa [11]. The Stability entry in series [3] is on record as “Stable”; in [4] it was “Unstable”; in [5], “Stable”; in series [6], “Stable”. Moreover, the result with Lipid bilayer [2] was Active.

For the compound `CC[C@@H](C)[C@@H](NC(=O)[C@H](CCCNC(=N)N)NC(=O)[C@H](CCC(N)=O)NC(=O)[C@@H](NC(=O)[C@H](NC(=O)[C@H](CCCNC(=N)N)NC(=O)[C@H](CCCCN)NC(=O)[C@@H](Cc1ccccc1)NC(=O)[C@H](CCC(=O)O)NC(C)=O)[C@H](C)CC)C(C)C)C(=O)N[C@@H](CCCCN)C(=O)N[C@@H](CC(=O)O)C(=O)N[C@H](Cc1ccccc1)C(=O)N[C@@H](CC(C)C)C(=O)N[C@@H](CCCNC(=N)N)C(=O)N[C@@H](CC(N)=O)C(=O)N[C@@H](CC(C)C)C(=O)N[C@H](C(N)=O)C(C)C` [listing 1 of 2 here], the MIC against Staphylococcus aureus [7], in the series with Staphylococcus aureus [8], against Staphylococcus aureus [9], with Pseudomonas aeruginosa [10] and with Pseudomonas aeruginosa [11] was above 80 µM each time.

For `CC[C@@H](C)[C@@H](NC(=O)[C@H](CCCNC(=N)N)NC(=O)[C@H](CCC(N)=O)NC(=O)[C@@H](NC(=O)[C@H](NC(=O)[C@H](CCCNC(=N)N)NC(=O)[C@H](CCCCN)NC(=O)[C@@H](Cc1ccccc1)NC(=O)[C@@H](N)CCC(=O)O)[C@H](C)CC)C(C)C)C(=O)N[C@@H](CCCCN)C(=O)N[C@@H](CC(=O)O)C(=O)N[C@H](Cc1ccccc1)C(=O)N[C@@H](CC(C)C)C(=O)N[C@@H](CCCNC(=N)N)C(=O)N[C@@H](CC(N)=O)C(=O)N[C@@H](CC(C)C)C(=O)N[C@H](C(=O)O)C(C)C` [listing 2 of 2 here], the MIC against Staphylococcus aureus [7], in the series on Staphylococcus aureus [8], in the series on Staphylococcus aureus [9], in the series on Pseudomonas aeruginosa [10] and against Pseudomonas aeruginosa [11] was above 80 µM throughout.

As for `CC[C@H](C)[C@@H](NC(=O)[C@H](CCCNC(=N)N)NC(=O)[C@H](CCC(N)=O)NC(=O)[C@@H](NC(=O)[C@H](NC(=O)[C@H](CCCNC(=N)N)NC(=O)[C@H](CCCCN)NC(=O)[C@@H](Cc1ccccc1)NC(=O)[C@H](CCC(=O)O)NC(C)=O)[C@@H](C)CC)C(C)C)C(=O)N[C@@H](CCCCN)C(=O)N[C@@H](CC(=O)O)C(=O)N[C@H](Cc1ccccc1)C(=O)N[C@@H](CC(C)C)C(=O)N[C@@H](CCCNC(=N)N)C(=O)N[C@@H](CC(N)=O)C(=O)N[C@@H](CC(C)C)C(=O)N[C@H](C(N)=O)C(C)C`, the result in the series with Lipid bilayer [2] was Active.

On to `CC[C@@H](C)[C@@H](NC(=O)[C@H](CCCNC(=N)N)NC(=O)[C@H](CCC(N)=O)NC(=O)[C@@H](NC(=O)[C@H](NC(=O)[C@H](CCCNC(=N)N)NC(=O)[C@H](CCCCN)NC(=O)[C@@H](Cc1ccccc1)NC(=O)[C@H](CCC(=O)O)NC(C)=O)[C@H](C)CC)C(C)C)C(=O)N[C@@H](CCCCN)C(=O)N[C@@H](CC(=O)O)C(=O)N[C@H](Cc1ccccc1)C(=O)N[C@@H](CC(C)C)C(=O)N[C@@H](CCCNC(=N)N)C(=O)N[C@@H](CC(N)=O)C(=O)N[C@@H](CC(C)C)C(=O)N[C@H](C(N)=O)C(C)C` [listing 2 of 2 here], for which the Stability result in [3], in [4], in series [5] and in [6] was “Stable” throughout.

Source of the values: ChEMBL document CHEMBL1629621, “Evaluation of strategies for improving proteolytic resistance of antimicrobial peptides by using variants of EFK17, an internal segment of LL-37” (Antimicrob Agents Chemother, 2009).
